Experimental data published in ChEMBL document CHEMBL1121686 (J Med Chem, 1981).
“And” between values parts separate entries of the source, which are not always exact repeats. Equal values may be shown once.

Key:
[1] = system: Mus musculus; assay: Percent dose excreted in 0-48 hours administered ip to male mouse; type: ADME, organism-based; details: in vivo
Procedure, shortened: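 Young adult male Swiss mice, previously housed on pine wood-chip bedding, received N-hydroxyacetaminophen in aqueous solution i.p. at 2.0 mmol/kg. They were then kept in metabolic cages with standard feed and water ad libitum. Urine was collected for 48 h and analysed by gradient reverse-phase HPLC, with peak areas calibrated against standard solutions.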

[2] = (§1) Percent total excretion of 3-methoxyacetaminophen glucuronide; type: ADME
Procedure, shortened: (§2)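 Urine was collected for 48 h from dosed rats or mice kept in metabolic cages. It was filtered (0.5 μm) and separated by reverse-phase HPLC at 2 mL/min, starting in phosphate-buffered solvent at pH 7.2. After a 4 min delay, methanol was raised linearly to 50% over 18 min. Detection was at 254 and 280 nm. Each metabolite was quantified from peak area using response factors from standards and expressed as % of total excreted metabolites.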

[3] = system: Rattus norvegicus; assay: The compound tested for toxicity in kidney against male rat after intraperitoneal administration of 1.0 mmol/kg; type: organism-based; details: in vivo, ip
Procedure, shortened: (§3)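 Young adult male Sprague-Dawley rats dosed intraperitoneally at 1.0 or 2.0 mmol/kg in aqueous solution. Animals were kept in metabolic cages with food and water ad libitum, and urine was collected over 48 h. Liver and kidney were examined histologically at 48 h. Liver was graded as vacuolation (1+) or centrilobular necrosis (2+, 3+, 4+); kidney was graded as deep cortical tubular necrosis.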

[4] = organism: Rattus norvegicus; assay: (§4) Percent total excretion of 3-(thiomethyl)acetaminophen glucuronide; type: functional; procedure, shortened: as §2
[5] = organism: Rattus norvegicus; assay: (§5) Percent total excretion of acetaminophen; type: functional; procedure, shortened: as §2
[6] = (§6) Percent total excretion of N-methoxyacetaminophen glucuronide; type: ADME; procedure, shortened: as §2
[7] = system: Rattus norvegicus; assay: The compound tested for toxicity in liver against male rat after intraperitoneal administration of 1.0 mmol/kg; type: organism-based; details: in vivo, ip; procedure, shortened: as §3
[8] = organism: Rattus norvegicus; assay: as §6; type: functional; procedure, shortened: as §2
[9] = (§7) Percent total excretion of acetaminophen-mercapturic acid; type: ADME; procedure, shortened: as §2
[10] = organism: Rattus norvegicus; assay: Percent total excretion of acetaminophen cysteine conjugate; type: functional; procedure, shortened: as §2
[11] = system: Mus musculus; assay: The compound tested for toxicity in kidney against male mouse after intraperitoneal administration of 2.0 mmol/kg; type: organism-based; details: in vivo, ip
Procedure, shortened: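 Young adult male Swiss mice given a single intraperitoneal dose of 2.0 mmol/kg in aqueous solution. Animals were held in metabolic cages with standard feed and water ad libitum, and urine was collected for 48 h. At 48 h, liver and kidneys were taken for histology. Liver was scored as vacuolation (1+) or centrilobular necrosis (2+ to 4+); kidney was scored as deep cortical tubular necrosis.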

[12] = organism: Rattus norvegicus; assay: (§8) Percent total excretion of N-methoxyacetaminophen sulfate; type: functional; procedure, shortened: as §2
[13] = system: Rattus norvegicus; assay: (§9) Percent dose excreted in 0-48 hours administered ip to male rat; type: functional
Procedure, shortened: (§10)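 Young adult male Sprague-Dawley rats were dosed i.p. with N-hydroxyacetaminophen in aqueous solution at 1.0 and 2.0 mmol/kg. Animals were held in metabolic cages with standard feed and water ad libitum, and urine was collected over 48 h. Quantitation was by gradient HPLC, using response factors from standard solutions.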

[14] = organism: Rattus norvegicus; assay: as §7; type: functional; procedure, shortened: as §2
[15] = as §5; type: ADME; procedure, shortened: as §2
[16] = system: Rattus norvegicus; assay: The compound tested for toxicity in liver against male rat after intraperitoneal administration of 2.0 mmol/kg; type: organism-based; details: in vivo, ip; procedure, shortened: as §3
[17] = as §8; type: ADME; procedure, shortened: as §2
[18] = organism: Rattus norvegicus; assay: (§11) Percent total excretion of 3-(thiomethyl)acetaminophen sulfate; type: functional; procedure, shortened: as §2
[19] = system: Rattus norvegicus; assay: as §9; type: ADME, organism-based; details: in vivo; procedure, shortened: as §10
[20] = organism: Rattus norvegicus; assay: Percent total excretion of acetaminophen sulfate; type: functional; procedure, shortened: as §2
[21] = as §4; type: ADME; procedure, shortened: as §2
[22] = (§12) Percent total excretion of acetaminophen glucuronide; type: ADME; procedure, shortened: as §2
[23] = organism: Rattus norvegicus; assay: as §12; type: functional; procedure, shortened: as §2
[24] = as §11; type: ADME; procedure, shortened: as §2
[25] = system: Mus musculus; assay: The compound tested for toxicity in liver against male mouse after intraperitoneal administration of 2.0 mmol/kg; details: in vivo, ip
[26] = organism: Rattus norvegicus; assay: as §1; type: functional; procedure, shortened: as §2
[27] = system: Rattus norvegicus; assay: The compound tested for toxicity in kidney against male rat after intraperitoneal administration of 2.0 mmol/kg; Positive; type: organism-based; details: in vivo, ip; procedure, shortened: as §3
[28] = Percent of total excretion of acetaminophen glucuronide; type: ADME; procedure, shortened: as §2
[29] = Percent of total excretion of N-methoxyacetaminophen glucuronide; type: ADME; procedure, shortened: as §2
[30] = Percent of total excretion of 3-(thiomethyl)acetaminophen glucuronide; type: ADME; procedure, shortened: as §2
[31] = Percent of total excretion of 3-(thiomethyl)acetaminophen sulfate; type: ADME; procedure, shortened: as §2
[32] = system: Mus musculus; assay: The compound tested for toxicity in kidney against female mouse after intragastric administration of 10.0 mmol/kg; Normal; details: in vivo
[33] = Percent of total excretion of N-methoxyacetaminophen sulfate; type: ADME; procedure, shortened: as §2
[34] = system: Mus musculus; assay: The compound tested for toxicity in liver against female mouse after intravenous administration of 2.0 mmol/kg; signifies centrilobular necrosis of liver; type: organism-based; details: in vivo
Procedure, shortened: (§13)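 Young adult female Swiss mice, previously housed on pine wood-chip bedding. The sodium salt was given in aqueous solution at 2.0 mmol/kg intravenously or 10 mmol/kg intragastrically. Animals were housed in metabolic cages with feed and water ad libitum for 48 h, with urine collected throughout. At 48 h, liver and kidneys were assessed histologically. Liver was graded as vacuolation (1+) or centrilobular necrosis (2+ to 4+); kidney was graded as deep cortical tubular necrosis.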

[35] = Percent of total excretion of acetaminophen-mercapturic acid; type: ADME; procedure, shortened: as §2
[36] = system: Mus musculus; assay: The compound tested for toxicity in kidney against female mouse after intravenous administration of 2.0 mmol/kg; Normal; type: organism-based; details: in vivo; procedure, shortened: as §13
[37] = system: Mus musculus; assay: The compound tested for toxicity in liver against female mouse after intragastric administration of 10 mmol/kg; signifies centrilobular necrosis of liver; type: organism-based; details: in vivo, po; procedure, shortened: as §13
[38] = Percent of total excretion of 3-methoxyacetaminophen glucuronide; type: ADME; procedure, shortened: as §2
[39] = Percent of total excretion of N-hydroxyacetaminophen sulfate; type: ADME; procedure, shortened: as §2
[40] = Percent of total excretion of acetaminophen sulfate; type: ADME
Procedure, shortened: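 Rats (male Sprague-Dawley, 1.0 or 2.0 mmol/kg ip) and Swiss mice (males 2.0 mmol/kg ip; females 2.0 mmol/kg iv or 10 mmol/kg intragastric) dosed in aqueous solution. Urine was collected over 0–48 h in metabolic cages. Filtered urine went through gradient HPLC (pH 7.2 buffer, 0→50% methanol; 254/280 nm), quantified against standard peak-area response factors. Values are % of total excreted metabolites.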

[41] = Percent of total excretion of N-hydroxyacetaminophen glucuronide; type: ADME; procedure, shortened: as §2
[42] = Percent of total excretion of acetaminophen; type: ADME; procedure, shortened: as §2
[43] = Percent of total excretion of acetaminophen cysteine conjugate; type: ADME; procedure, shortened: as §2

SMILES: CC(=O)N(O)c1ccc(O)cc1
- Dose [1]: 41.5%
- Total excretion [2]: 0%
- Toxicity [3]: 0
- Total excretion [4]: 1.9%
- Total excretion [5]: 7%
- Total excretion [6]: 2.3% and 3.4%
- Toxicity [7]: 0
- Total excretion [8]: 1.5%
- Total excretion [9]: 13.2% and 6.1%
- Total excretion [10]: 0%
- Toxicity [11]: 0
- Total excretion [12]: 8.1%
- Dose [13]: 70.9%
- Total excretion [14]: 14.5%
- Total excretion [15]: 5% and 4.5%
- Toxicity [16]: 0
- Total excretion [17]: 2.7% and 3%
- Total excretion [18]: 5.1%
- Dose [19]: 55%
- Total excretion [20]: 51.3%
- Total excretion [21]: 2% and 4.1%
- Total excretion [22]: 18% and 25.9%
- Total excretion [23]: 10.8%
- Total excretion [24]: 9% and 15.9%
- Toxicity [25]: 2
- Total excretion [26]: 0%
- Toxicity [27]: Positive

SMILES: CC(=O)Nc1ccc(O)cc1 [ACETAMINOPHEN]
- Total excretion [28]: 64% and 58.4%
- Total excretion [29]: 0%
- Total excretion [30]: 0.7% and 0.6%
- Total excretion [31]: 3.3% and 1.5%
- Toxicity [32]: 0
- Total excretion [33]: 0%
- Toxicity [34]: 2
- Total excretion [35]: 3.5% and 3.8%
- Toxicity [36]: 0
- Toxicity [37]: 3
- Total excretion [38]: 0%
- Total excretion [39]: 0%
- Total excretion [40]: 13.8% and 13.3%
- Total excretion [41]: 0%
- Total excretion [42]: 11.9% and 12.1%
- Total excretion [43]: 2.9% and 10.4%
